ChEMBL document CHEMBL3739264, “Synthesis and bio-evaluation of novel quinolino-stilbene derivatives as potential anticancer agents” (Bioorg Med Chem, 2015)
Activity calls are given as the source filed them. The calls are words filed in the database; no cut-off is given here.

Columns and labels:
HeLa = test: Antiproliferative activity against human HeLa cells after 72 hrs by SRB assay; format: functional, cell-based
Summary of the method: (§1)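 Cells seeded at 4,000-5,000/well for 16 h, then exposed 72 h to serial dilutions of compound in DMSO; sham DMSO as 100% and TCA-treated wells as 0%. Fixed in 10% TCA at 4°C for 1 h, stained with 0.4% SRB for 30 min, dye solubilised in 10 mmol Tris pH 10.5, read at 540 nm. IC50 from sigmoidal dose-response curves; two biological replicates, four technical each.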

MCF7 = test: Antiproliferative activity against human MCF7 cells after 72 hrs by SRB assay; format: functional, cell-based; conditions: MCF7, 72 h
Summary of the method: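 Cells seeded at 4,000-5,000/well for 16 h, then exposed 72 h to serial dilutions of compound in DMSO; sham DMSO as 100% and TCA-treated wells as 0%. IC50 from sigmoidal dose-response curves; two biological replicates, four technical each.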

MDA-MB-231 = test: Antiproliferative activity against human MDA-MB-231 cells after 72 hrs by SRB assay; format: functional, cell-based; conditions: MDA-MB-231, 72 h; summary of the method: as §1
MDA-MB-468 [1] = test: Antiproliferative activity against human MDA-MB-468 cells after 72 hrs by SRB assay; format: functional, cell-based; conditions: MDA-MB-468, 72 h; summary of the method: as §1
[2] = Antiproliferative activity against human 184B5 cells after 72 hrs by SRB assay; format: cell-based; conditions: 184B5, 72 h; summary of the method: as §1
MDA-MB-468 [3] = test: Cell cycle arrest in human MDA-MB-468 cells assessed as accumulation at S phase at 1 uM after 72 hrs by flow cytometry analysis relative to control; format: functional
Summary of the method: (§2)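 Cells seeded overnight at about 1 × 10^6 per plate, treated next morning, and harvested at set times. Fixed in 75% ethanol at -20°C for 12-24 h, then stained 1 h in PBS with 0.3% NP-40, 100 µg/ml RNase A and 100 µg/ml propidium iodide. Phase distribution read from DNA content by flow cytometry against sham-treated cells.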

MDA-MB-468 [4] = test: Cell cycle arrest in human MDA-MB-468 cells assessed as accumulation at G0-G1 phase at 1 uM after 72 hrs by flow cytometry analysis relative to control; format: functional; summary of the method: as §2
MDA-MB-468 [5] = test: Cell cycle arrest in human MDA-MB-468 cells assessed as accumulation at sub-G1 phase at 1 uM after 72 hrs by flow cytometry analysis relative to control; format: functional; summary of the method: as §2
MDA-MB-468 [6] = test: Cell cycle arrest in human MDA-MB-468 cells assessed as accumulation at G2/M phase at 1 uM after 48 hrs by flow cytometry analysis relative to control; format: functional; summary of the method: as §2
MDA-MB-468 [7] = test: Cell cycle arrest in human MDA-MB-468 cells assessed as accumulation at S phase at 1 uM after 48 hrs by flow cytometry analysis relative to control; format: functional; summary of the method: as §2
MDA-MB-468 [8] = test: Cell cycle arrest in human MDA-MB-468 cells assessed as accumulation at G0-G1 phase at 1 uM after 48 hrs by flow cytometry analysis relative to control; format: functional; summary of the method: as §2
MDA-MB-468 [9] = test: Cell cycle arrest in human MDA-MB-468 cells assessed as accumulation at sub-G1 phase at 1 uM after 48 hrs by flow cytometry analysis relative to control; format: functional; summary of the method: as §2
MDA-MB-468 [10] = test: Cell cycle arrest in human MDA-MB-468 cells assessed as accumulation at G2/M phase at 1 uM after 24 hrs by flow cytometry analysis relative to control; format: functional; summary of the method: as §2
MDA-MB-468 [11] = test: Cell cycle arrest in human MDA-MB-468 cells assessed as accumulation at S phase at 1 uM after 24 hrs by flow cytometry analysis relative to control; format: functional; summary of the method: as §2
MDA-MB-468 [12] = test: Cell cycle arrest in human MDA-MB-468 cells assessed as accumulation at G0-G1 phase at 1 uM after 24 hrs by flow cytometry analysis relative to control; format: functional; summary of the method: as §2
MDA-MB-468 [13] = test: Cell cycle arrest in human MDA-MB-468 cells assessed as accumulation at sub-G1 phase at 1 uM after 24 hrs by flow cytometry analysis relative to control; format: functional; summary of the method: as §2
MDA-MB-468 [14] = test: Cell cycle arrest in human MDA-MB-468 cells assessed as accumulation at G2/M phase at 1 uM after 12 hrs by flow cytometry analysis relative to control; format: functional; summary of the method: as §2
MDA-MB-468 [15] = test: Cell cycle arrest in human MDA-MB-468 cells assessed as accumulation at S phase at 1 uM after 12 hrs by flow cytometry analysis relative to control; format: functional; summary of the method: as §2
MDA-MB-468 [16] = test: Cell cycle arrest in human MDA-MB-468 cells assessed as accumulation at G0-G1 phase at 1 uM after 12 hrs by flow cytometry analysis relative to control; format: functional; summary of the method: as §2
MDA-MB-468 [17] = test: Cell cycle arrest in human MDA-MB-468 cells assessed as accumulation at sub-G1 phase at 1 uM after 12 hrs by flow cytometry analysis relative to control; format: functional; summary of the method: as §2
MDA-MB-468 [18] = test: Cell cycle arrest in human MDA-MB-468 cells assessed as accumulation at G2/M phase at 1 uM after 72 hrs by flow cytometry analysis relative to control; format: functional; summary of the method: as §2
MDA-MB-468 [19] = test: Induction of DNA damage in human MDA-MB-468 cells at 1 uM after 24 hrs by immunostaining; format: functional, cell-based
Summary of the method: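 γH2A.X (phospho-Ser139) immunostaining, with HeLa at 6 µM for 24 or 48 h and MDA-MB468 at 1 µM. Cells on coverslips fixed and permeabilized in ice-cold methanol at -20°C. Blocked in 1% FBS, primary antibody 1:200 overnight at 4°C, then fluorophore-conjugated secondary 1 h. DNA counterstained with DRAQ5.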

Tubulin (Homo sapiens) = Tubulin (Homo sapiens) (UniProt P68371+Q9H4B7+P0DPH7+P68366+Q13509+Q71U36+P04350+Q3ZCM7+P07437+P68363+Q9BQE3+Q6PEY2+Q13885+Q9BVA1+Q9BUF5); conditions: 5 uM

Compound | IC50 (HeLa) [µM] | IC50 (MCF7) [µM] | IC50 (MDA-MB-231) [µM] | IC50 (MDA-MB-468 [1]) [µM] | IC50 [2] [µM] | further results
FC(F)(F)c1cc(/C=C\c2cc3ccc(Cl)cc3nc2Cl)cc(C(F)(F)F)c1 | 41.4 | 41.7 | > 50 | > 50 | 43 | –
FC(F)(F)c1ccc(/C=C\c2cc3ccccc3nc2Cl)c(C(F)(F)F)c1 | 35.9 | 10.5 | 41.8 | – | – | –
Fc1ccc(/C=C\c2cc3ccccc3nc2Cl)cc1 | 24.9 | 20.3 | 24 | 5.29 | 35.7 | –
COc1ccc2nc(Cl)c(/C=C\c3ccc(C(F)(F)F)cc3C(F)(F)F)cc2c1 | > 50 | > 50 | > 50 | > 50 | > 50 | –
Fc1ccc(/C=C/c2cc3ccccc3nc2Cl)cc1 | > 50 | 15.1 | > 50 | 0.12 | 38.5 | Activity (MDA-MB-468 [3]): 11.4%; Activity (MDA-MB-468 [4]): 16.1%; Activity (MDA-MB-468 [5]): 65%; Activity (MDA-MB-468 [6]): 15%; Activity (MDA-MB-468 [7]): 22%; Activity (MDA-MB-468 [8]): 21.8%; Activity (MDA-MB-468 [9]): 40.6%; Activity (MDA-MB-468 [10]): 20.2%; Activity (MDA-MB-468 [11]): 41.7%; Activity (MDA-MB-468 [12]): 23.1%; Activity (MDA-MB-468 [13]): 13.7%; Activity (MDA-MB-468 [14]): 21.9%; Activity (MDA-MB-468 [15]): 34.5%; Activity (MDA-MB-468 [16]): 37%; Activity (MDA-MB-468 [17]): 5%; Activity (MDA-MB-468 [18]): 6.7%; Activity (MDA-MB-468 [19]): Active
COc1ccc2nc(Cl)c(/C=C\c3ccc(C(F)(F)F)cc3)cc2c1 | 16.2 | 12.4 | 22.8 | 22.7 | 40 | –
Fc1ccc(/C=C\c2cc3ccc(Cl)cc3nc2Cl)cc1 | 38.6 | 16.9 | 42.6 | 10.9 | 26.9 | –
COc1ccc2nc(Cl)c(/C=C/c3ccc(F)cc3)cc2c1 | > 50 | 14.1 | 11 | 14.8 | 9.74 | –
CC[C@@]1(O)C(=O)OCc2c1cc1n(c2=O)Cc2cc3ccccc3nc2-1 [CAMPTOTHECIN] | 0.00613 | – | 0.00577 | 0.0148 | 0.00496 | –
CCN(CC)CCCC(C)Nc1ccnc2cc(Cl)ccc12 (stereo not drawn) [CHLOROQUINE] | 30 | – | 36.5 | 19.9 | 63.1 | –
COc1ccc2nc(Cl)c(/C=C/c3ccc(C(F)(F)F)cc3)cc2c1 | > 50 | 47 | 48.8 | > 50 | 33.5 | –
FC(F)(F)c1cc(/C=C\c2cc3cc4c(cc3nc2Cl)OCO4)cc(C(F)(F)F)c1 | > 50 | > 50 | > 50 | > 50 | > 50 | –
FC(F)(F)c1cccc(/C=C/c2cc3ccccc3nc2Cl)c1 | 20.3 | 24.4 | 45 | 24 | 24.7 | –
COC(=O)Nc1nc2cc(C(=O)c3cccs3)ccc2[nH]1 | – | – | – | – | – | inhibition (Tubulin (Homo sapiens)): Active
FC(F)(F)c1cccc(/C=C\c2cc3cc4c(cc3nc2Cl)OCO4)c1 | 20.1 | 18.9 | 26 | > 50 | 17 | –

Further lines, with some results ahead:

IC50 (HeLa) [µM] | IC50 (MCF7) [µM] | IC50 (MDA-MB-231) [µM] | IC50 (MDA-MB-468 [1]) [µM] | Compound | IC50 [2] [µM] | further results
9.67 | 8.97 | 11.4 | 15.2 | COc1ccc2nc(Cl)c(/C=C\c3ccc(F)cc3)cc2c1 | 19.2 | –
6.78 | 7.46 | 10.1 | 10.5 | FC(F)(F)c1cc(/C=C\c2cc3ccccc3nc2Cl)cc(C(F)(F)F)c1 | 13.7 | –
4.14 | 4.7 | 4.47 | 5.79 | COc1ccc2nc(Cl)c(/C=C\c3cc(C(F)(F)F)cc(C(F)(F)F)c3)cc2c1 | 7.97 | –
2.6 | 4.47 | 2.77 | 4.98 | COc1ccc2nc(Cl)c(/C=C\c3ccccc3C(F)(F)F)cc2c1 | 5.31 | –
12.6 | 6.45 | 13.6 | 16.1 | FC(F)(F)c1ccc(/C=C\c2cc3ccc(Cl)cc3nc2Cl)cc1 | 26.4 | –
3.03 | 2.78 | 3.28 | 3.91 | COc1ccc2nc(Cl)c(/C=C\c3cccc(C(F)(F)F)c3)cc2c1 | 5.58 | –
0.00229 | – | 0.00256 | 0.00387 | CC(=O)O[C@H]1C(=O)[C@@]2(C)[C@H]([C@H](OC(=O)c3ccccc3)[C@]3(O)C[C@H](OC(=O)[C@H](O)[C@@H](NC(=O)c4ccccc4)c4ccccc4)C(C)=C1C3(C)C)[C@]1(OC(C)=O)CO[C@@H]1C[C@@H]2O [PACLITAXEL] | 0.00232 | –
4.22 | 4.26 | 5.36 | 7.38 | FC(F)(F)c1ccc(/C=C\c2cc3ccccc3nc2Cl)cc1 | 7.94 | –
